Drawing on ChEMBL document CHEMBL1148356, “Synthesis and biological evaluation of 3-heterocyclyl-7,8,9,10-tetrahydro-(7,10-ethano)-1,2,4-triazolo[3,4-a]phthalazines and analogues as subtype-selective inverse agonists for the GABA(A)alpha5 benzodiazepine binding site” (J Med Chem, 2004), this text covers Ki and Efficacy for 18 molecules.

By Ki is commonly meant the equilibrium dissociation constant of an inhibitor or competing ligand from its target. A higher Ki goes with weaker binding.

Some results are limits rather than exact numbers.

For experiment [1], the target named is T1, GABA-A receptor; alpha-5/beta-3/gamma-2 (Homo sapiens, UniProt P18507+P28472+P31644).
T1 sequence (P18507 whole entry): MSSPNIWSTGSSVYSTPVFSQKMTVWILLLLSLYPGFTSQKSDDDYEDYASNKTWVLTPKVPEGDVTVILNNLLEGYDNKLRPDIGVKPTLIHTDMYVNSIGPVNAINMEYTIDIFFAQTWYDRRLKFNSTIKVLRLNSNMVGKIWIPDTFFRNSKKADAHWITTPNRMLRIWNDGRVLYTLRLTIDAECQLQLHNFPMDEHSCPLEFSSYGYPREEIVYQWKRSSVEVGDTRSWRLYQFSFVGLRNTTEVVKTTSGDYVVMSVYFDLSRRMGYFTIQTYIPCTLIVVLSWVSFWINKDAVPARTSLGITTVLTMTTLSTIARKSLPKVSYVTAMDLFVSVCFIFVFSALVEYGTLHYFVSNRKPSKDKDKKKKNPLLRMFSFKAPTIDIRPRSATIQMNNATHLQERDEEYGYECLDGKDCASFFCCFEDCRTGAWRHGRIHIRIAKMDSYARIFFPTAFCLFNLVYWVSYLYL
T1 sequence (P28472 whole entry): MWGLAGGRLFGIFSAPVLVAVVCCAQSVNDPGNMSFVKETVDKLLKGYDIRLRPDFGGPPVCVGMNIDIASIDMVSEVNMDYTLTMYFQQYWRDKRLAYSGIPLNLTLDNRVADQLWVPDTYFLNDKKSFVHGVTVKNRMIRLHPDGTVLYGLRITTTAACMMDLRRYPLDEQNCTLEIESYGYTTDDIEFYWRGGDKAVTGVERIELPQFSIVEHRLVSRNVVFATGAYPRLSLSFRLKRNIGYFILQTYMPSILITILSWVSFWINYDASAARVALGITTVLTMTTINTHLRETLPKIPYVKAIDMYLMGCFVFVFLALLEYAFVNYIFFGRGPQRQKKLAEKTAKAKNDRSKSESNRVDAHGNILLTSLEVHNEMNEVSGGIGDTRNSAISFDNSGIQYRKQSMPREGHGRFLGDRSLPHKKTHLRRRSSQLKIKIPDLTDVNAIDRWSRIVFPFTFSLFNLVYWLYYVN
T1 sequence (P31644 whole entry): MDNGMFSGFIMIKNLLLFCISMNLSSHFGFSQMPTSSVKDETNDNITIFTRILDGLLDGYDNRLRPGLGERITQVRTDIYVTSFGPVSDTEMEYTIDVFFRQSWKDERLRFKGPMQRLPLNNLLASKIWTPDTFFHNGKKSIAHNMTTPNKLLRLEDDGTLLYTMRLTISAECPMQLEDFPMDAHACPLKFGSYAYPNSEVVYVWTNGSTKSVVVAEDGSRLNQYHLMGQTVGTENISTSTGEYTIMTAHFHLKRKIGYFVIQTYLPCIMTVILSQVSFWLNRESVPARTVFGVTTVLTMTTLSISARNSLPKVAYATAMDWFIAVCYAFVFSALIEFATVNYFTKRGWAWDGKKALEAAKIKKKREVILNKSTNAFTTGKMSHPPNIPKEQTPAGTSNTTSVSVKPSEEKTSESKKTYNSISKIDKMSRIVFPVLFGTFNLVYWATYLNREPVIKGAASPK
The experiment in a line: Binding affinity towards human alpha-5-beta-3-gamma-2 GABA-A receptor using [3H]Ro-151788 expressed in L(tk-) cells. The class given is cell-based.

Experiment [2] addresses T2, GABA-A receptor; alpha-1/beta-3/gamma-2 (Homo sapiens, UniProt P14867+P18507+P28472).
T2 sequence (P14867 whole entry): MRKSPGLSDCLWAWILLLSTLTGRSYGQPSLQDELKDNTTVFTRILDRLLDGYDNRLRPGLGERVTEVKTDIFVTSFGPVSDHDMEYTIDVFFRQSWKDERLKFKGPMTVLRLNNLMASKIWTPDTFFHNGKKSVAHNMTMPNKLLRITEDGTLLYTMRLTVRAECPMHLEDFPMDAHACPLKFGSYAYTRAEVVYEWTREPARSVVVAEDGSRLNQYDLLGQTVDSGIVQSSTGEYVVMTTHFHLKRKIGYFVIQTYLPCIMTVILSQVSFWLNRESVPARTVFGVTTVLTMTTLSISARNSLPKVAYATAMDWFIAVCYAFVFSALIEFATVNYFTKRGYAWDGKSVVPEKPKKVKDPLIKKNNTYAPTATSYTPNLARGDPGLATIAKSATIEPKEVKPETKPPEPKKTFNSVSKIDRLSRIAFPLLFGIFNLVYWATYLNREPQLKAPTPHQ
T2 sequence (P18507 whole entry): T1 sequence (P18507 whole entry)
T2 sequence (P28472 whole entry): T1 sequence (P28472 whole entry)
The experiment in a line: Binding affinity towards human alpha-1-beta-3-gamma-2 GABA-A receptor using [3H]Ro-151788 expressed in L(tk-) cells. The class given is cell-based.

The target in experiment [3] is T3, GABA-A receptor; alpha-2/beta-3/gamma-2 (Homo sapiens, UniProt P18507+P28472+P47869).
T3 sequence (P18507 whole entry): T1 sequence (P18507 whole entry)
T3 sequence (P28472 whole entry): T1 sequence (P28472 whole entry)
T3 sequence (P47869 whole entry): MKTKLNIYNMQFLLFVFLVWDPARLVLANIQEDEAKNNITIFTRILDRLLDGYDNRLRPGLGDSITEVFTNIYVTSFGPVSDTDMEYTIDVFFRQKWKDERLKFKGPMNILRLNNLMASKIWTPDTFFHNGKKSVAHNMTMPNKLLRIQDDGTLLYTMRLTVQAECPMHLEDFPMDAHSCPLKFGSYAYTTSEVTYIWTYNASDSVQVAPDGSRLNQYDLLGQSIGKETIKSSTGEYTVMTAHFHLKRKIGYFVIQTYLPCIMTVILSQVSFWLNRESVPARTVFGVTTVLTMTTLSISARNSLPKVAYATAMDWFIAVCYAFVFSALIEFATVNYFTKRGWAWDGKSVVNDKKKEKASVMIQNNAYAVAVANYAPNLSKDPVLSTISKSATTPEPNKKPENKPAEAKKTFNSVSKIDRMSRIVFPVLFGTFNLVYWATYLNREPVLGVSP
The experiment in a line: Binding affinity towards human gamma-aminobutyric-acid A receptor alpha-2-beta-3-gamma-2 using [3H]Ro-151788 expressed in L(tk-) cells. It is filed as cell-based.

Experiment [4] deals with T4, GABA-A receptor; alpha-3/beta-3/gamma-2 (Homo sapiens, UniProt P18507+P28472+P34903).
T4 sequence (P18507 whole entry): T1 sequence (P18507 whole entry)
T4 sequence (P28472 whole entry): T1 sequence (P28472 whole entry)
T4 sequence (P34903 whole entry): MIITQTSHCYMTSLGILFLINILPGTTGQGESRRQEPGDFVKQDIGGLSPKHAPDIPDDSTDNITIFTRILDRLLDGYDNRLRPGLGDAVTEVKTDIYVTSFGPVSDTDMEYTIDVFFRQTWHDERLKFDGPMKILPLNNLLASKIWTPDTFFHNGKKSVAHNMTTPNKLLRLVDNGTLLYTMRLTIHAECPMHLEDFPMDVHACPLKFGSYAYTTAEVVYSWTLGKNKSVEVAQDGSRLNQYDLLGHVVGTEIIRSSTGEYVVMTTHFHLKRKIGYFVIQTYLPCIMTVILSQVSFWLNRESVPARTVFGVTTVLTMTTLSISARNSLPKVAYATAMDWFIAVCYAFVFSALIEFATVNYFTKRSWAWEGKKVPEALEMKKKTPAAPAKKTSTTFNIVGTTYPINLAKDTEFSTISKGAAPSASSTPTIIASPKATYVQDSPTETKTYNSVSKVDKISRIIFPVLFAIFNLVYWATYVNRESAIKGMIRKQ
The experiment in a line: Binding affinity towards human gamma-aminobutyric-acid A receptor alpha-3-beta-3-gamma-2 using [3H]Ro-151788 expressed in L(tk-) cells. The class given is cell-based.

Experiment [5] deals with GABA-A receptor; alpha-5/beta-3/gamma-2 (Homo sapiens) (UniProt P18507+P28472+P31644). The experiment in a line: Percent change in electrophysiological response in Xenopus oocytes expressing Alpha-5-beta-3-gamma-2 GABA-A receptor. It is filed as functional, cell-based. The note with it: Oocyte. Summed up:
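Two-electrode voltage clamp on Xenopus oocytes injected with human GABA-A subunit cDNAs, 24-72 h expression, perfused with modified Barth's medium at pH 7.5, clamped between -40 and -70 mV. The GABA EC20 was titrated against a 3 mM GABA maximum. […] Result is % change of control current, mean ± SE of ≥4 oocytes.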

Turning to `Cc1cccc(COc2nn3c(-c4nc(-c5cccnc5)no4)nnc3c3c2C2CCC3CC2)n1`, the Ki in experiment [1] was 0.0033 µM; in experiment [2] it was greater than 1 µM; in experiment [3], 0.166 µM; in experiment [4] it was 0.0696 µM.
Consider `Cc1cccc(COc2nn3c(-c4ccccn4)nnc3c3c2C2CCC3CC2)n1`, for which the Ki is 0.0153 µM in experiment [1], 0.518 µM in experiment [2], 0.227 µM in experiment [3] and 0.104 µM in experiment [4].
Regarding `Cc1cccc(COc2nn3c(-c4coc(C)n4)nnc3c3c2C2CCC3CC2)n1`, the inhibition constant Ki in experiment [1] was 0.0068 µM; in experiment [2], 0.28 µM; in experiment [3], 0.057 µM; in experiment [4] it was 0.046 µM.
With `Cc1cccc(COc2nn3c(-c4cccs4)nnc3c3c2C2CCC3CC2)n1`, the inhibitory constant (Ki) was 0.004 µM in experiment [1], 0.115 µM in experiment [2], 0.066 µM in experiment [3] and 0.022 µM in experiment [4].
In the case of `Cc1noc(-c2nnc3c4c(c(OCc5ccccn5)nn23)C2CCC4CC2)n1`, the Ki was 0.00077 µM in experiment [1], 0.0282 µM in experiment [2], 0.0085 µM in experiment [3] and 0.0039 µM in experiment [4]. Besides, the Efficacy in experiment [5] was -38%.
Take `Cc1cccc(COc2nn3c(-c4ncnn4C)nnc3c3c2C2CCC3CC2)n1`: the Ki was 0.253 µM in experiment [1], greater than 1 µM in experiment [2], greater than 1 µM in experiment [3] and greater than 1 µM in experiment [4].
As for `Cc1cccc(COc2nn3c(-c4nc(-c5ccccc5)no4)nnc3c3c2C2CCC3CC2)n1`, the Ki was 0.0192 µM in experiment [1], greater than 1 µM in experiment [2], 0.203 µM in experiment [3] and 0.227 µM in experiment [4].
In the case of `Cc1noc(-c2nnc3c4c(c(OCc5ccccc5C#N)nn23)C2CCC4CC2)n1`, the Ki in experiment [1] came out at 0.00044 µM; in experiment [2] it was 0.0175 µM; in experiment [3] it was 0.0029 µM; in experiment [4] it was 0.0017 µM. For the same molecule, the Efficacy in experiment [5] is -45%.
Regarding `Cc1cccc(COc2nn3c(-c4nc(C(C)C)no4)nnc3c3c2C2CCC3CC2)n1`, the Ki is 0.0065 µM in experiment [1], greater than 1 µM in experiment [2], 0.0684 µM in experiment [3] and 0.0839 µM in experiment [4].
For the molecule `Cc1cccc(COc2nn3c(-c4ccsc4)nnc3c3c2C2CCC3CC2)n1`, the Efficacy in experiment [5] was 7%.
Take `Cc1noc(-c2nnc3c4c(c(OCc5cccnc5)nn23)C2CCC4CC2)n1`: the Ki in experiment [1] stood at 0.00093 µM; in experiment [2], 0.0268 µM; in experiment [3] it was 0.0057 µM; in experiment [4], 0.0042 µM.
For `Cc1cccc(COc2nn3c(-c4csc(C)n4)nnc3c3c2C2CCC3CC2)n1`, in that order: 0.058 µM, greater than 1 µM, greater than 1 µM and greater than 1 µM.
For `Cc1cccc(COc2nn3c(-c4ncn(C)n4)nnc3c3c2C2CCC3CC2)n1`, the Ki is 0.214 µM in experiment [1], greater than 1 µM in experiment [2], greater than 1 µM in experiment [3] and greater than 1 µM in experiment [4].
`CCc1noc(-c2nnc3c4c(c(OCc5cccc(C)n5)nn23)C2CCC4CC2)n1`: the inhibition constant Ki in experiment [1] was 0.0035 µM; in experiment [2], 0.171 µM; in experiment [3], 0.034 µM; in experiment [4] it was 0.021 µM.
The corresponding values for `Cc1cccc(COc2nn3c(-c4nc(-c5ccncc5)no4)nnc3c3c2C2CCC3CC2)n1` are 0.0021 µM, greater than 1 µM, 0.209 µM and 0.0264 µM.
For the molecule `Cc1noc(-c2nnc3c4c(c(OCc5ncc[nH]5)nn23)C2CCC4CC2)n1`, the Ki is 0.0038 µM in experiment [1], 0.159 µM in experiment [2], 0.0359 µM in experiment [3] and 0.0194 µM in experiment [4]. Moreover, the Efficacy in experiment [5] was -26%.
As for `Cc1cccc(COc2nn3c(-c4ccco4)nnc3c3c2C2CCC3CC2)n1`, the inhibition constant (Ki) in experiment [1] is 0.013 µM; in experiment [2], 1 µM; in experiment [3], 0.275 µM; in experiment [4], 0.116 µM.
`Cc1nc(-c2nnc3c4c(c(OCc5cccc[n+]5[O-])nn23)C2CCC4CC2)[o+][n-]1`: the Ki was found to be 0.0039 µM in experiment [1], 0.0743 µM in experiment [2], 0.0154 µM in experiment [3] and 0.0147 µM in experiment [4].
